Consider four compounds from ChEMBL document CHEMBL5390282, “Discovery of tert-Butyl Ester Based 6-Diazo-5-oxo-l-norleucine Prodrugs for Enhanced Metabolic Stability and Tumor Delivery” (J Med Chem, 2023).

Each structure is given as a SMILES string.

A short description of data set [1]: Prodrug conversion of C57BL/6 mouse model with CES-/- bearing mouse EL4 cells assessed as ratio of DON metabolite AUC (0 to t) in tumor to plasma at 2.9 mg/kg, sc measured upto 6 hrs by LC-MS analysis. Format: ADME, organism-based. Particulars: tumour. Summed up:
(§1)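 CES1–/– C57BL/6 mice with flank EL4 tumours (about 400 mm3) dosed SC at 2.9 mg/kg (1 mg/kg DON equivalent) in ethanol:Tween 80:saline (5:10:85). Plasma, tumour and jejunum sampled 0–6 h after dosing. DON quantified by LC-MS/MS after dabsyl chloride derivatization, glutamate-d5 internal standard. Cmax, Tmax and AUC derived by noncompartmental analysis.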

Data set [2] can be described thus: Stability in human P493B cells suspended in human plasma assessed as DON metabolite release at 20 uM incubated for 1 hr. Format: ADME, cell-based. The gist of the method:
(§2)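 P493B cells resuspended in human plasma at 10 million cells/mL and preincubated 5 min at 37 °C. Prodrug spiked at 20 μM final and incubated 1 h at 37 °C, in triplicate. Cells pelleted at 1000g. Plasma and pellet each analysed by LC-MS for intact prodrug and DON, with calibration made in each matrix. Partitioning expressed as cell/plasma ratio.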

Data set [3] in a line: Prodrug conversion in human P493B cells suspended in human plasma assessed as DON metabolite concentration at 20 uM incubated for 1 hr. Format: ADME, cell-based. Summed up:
as §2

Data set [4] in a line: Prodrug conversion in jejunum of C57BL/6 mouse model with CES-/- bearing mouse EL4 cells assessed as AUC (0 to t) of DON metabolite at 2.9 mg/kg, sc measured upto 6 hrs by LC-MS analysis. The class given is ADME, organism-based. Particulars: in vivo. Summed up:
as §1

Data set [5] is described as follows: Prodrug conversion in tumor of C57BL/6 mouse model with CES-/- bearing mouse EL4 cells assessed as AUC (0 to t) of DON metabolite at 2.9 mg/kg, sc measured upto 6 hrs by LC-MS analysis. The class given is ADME, organism-based, Neoplasm. The conditions noted are these: in vivo. The gist of the method:
as §1

Data set [6] can be described thus: Stability in human P493B cells suspended in human plasma assessed as tumor cell to plasma partitioning ratio at 20 uM incubated for 1 hr. The class given is ADME, cell-based. The gist of the method: as §2
The nature of data set [7]: Prodrug conversion in jejunum of C57BL/6 mouse model with CES-/- bearing mouse EL4 cells assessed as Cmax of DON metabolite at 2.9 mg/kg, sc measured upto 6 hrs by LC-MS analysis. Format: ADME, organism-based. Further details: dose 2.9 mg/kg, time < 6 hrs, route sc. The conditions noted are these: in vivo. Summed up:
as §1

A short description of data set [8]: Prodrug conversion in C57BL/6 mouse model with CES-/- bearing mouse EL4 cells assessed as ratio of DON metabolite AUC in tumor to jejunum at 2.9 mg/kg, sc measured upto 6 hrs by LC-MS analysis. The class given is ADME, organism-based. Particulars: in vivo. The gist of the method:
as §1

A short description of data set [9]: Prodrug conversion in plasma of C57BL/6 mouse model with CES-/- bearing mouse EL4 cells assessed as Tmax of DON metabolite at 2.9 mg/kg, sc measured upto 6 hrs by LC-MS analysis. The class given is ADME, organism-based. Particulars: in vivo. Summed up:
as §1

The nature of data set [10]: Stability in human plasma suspended with human P493B cells assessed as tumor cell to plasma partitioning at 20 uM incubated for 1 hr. The class given is ADME. Summed up:
as §2

Data set [11] in a line: Drug concentration in jejunum of C57BL/6 mouse model with CES-/- bearing mouse EL4 cells at 2.9 mg/kg, sc measured upto 6 hrs by LC-MS analysis. The class given is ADME, organism-based. The gist of the method: as §1
Data set [12] in a line: Prodrug conversion of C57BL/6 mouse model with CES-/- bearing mouse EL4 cells assessed as ratio of DON metabolite AUC (0 to t) in tumor to jejunum at 2.9 mg/kg, sc measured upto 6 hrs by LC-MS analysis. Particulars: in vivo. The class given is ADME, organism-based. The gist of the method: as §1
Data set [13] is described as follows: Prodrug conversion in plasma of C57BL/6 mouse model with CES-/- bearing mouse EL4 cells assessed as Cmax of DON metabolite at 2.9 mg/kg, sc measured upto 6 hrs by LC-MS analysis. Format: ADME, organism-based. Further details: time < 6 hrs, dose 2.9 mg/kg, route sc. The conditions noted are these: in vivo. Summed up:
as §1

Data set [14] can be described thus: Prodrug conversion in tumor of C57BL/6 mouse model with CES-/- bearing mouse EL4 cells assessed as half life of DON metabolite at 2.9 mg/kg, sc measured upto 6 hrs by LC-MS analysis. Format: ADME, organism-based, Neoplasm. Particulars: in vivo. The gist of the method:
as §1

In a further data set the test system is P493B. The data set is described as follows: Antiproliferative activity against human P493B cells assessed as reduction in cell viability incubated for 72 hrs by Cell Titer 96 Aqueous assay. The class given is functional, cell-based. The gist of the method: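 P493B lymphoma cells seeded at 20 000 cells/well. Test agent added as half-log serial dilutions in 0.2% DMSO final, then 72 h growth. CellTiter 96 AQueous reagent added for 2 h and absorbance read at 490 nm. Viability scaled between untreated cells (100%) and cell-free medium (0%). EC50 obtained by nonlinear regression of log-transformed data.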

The nature of data set [15]: Prodrug conversion in jejunum of C57BL/6 mouse model with CES-/- bearing mouse EL4 cells assessed as AUC of DON metabolite at 2.9 mg/kg, sc measured upto 6 hrs by LC-MS analysis. The class given is ADME, organism-based. Further details: dose 2.9 mg/kg, time < 6 hrs, route sc. Particulars: in vivo. The gist of the method:
as §1

Data set [16] can be described thus: Prodrug conversion in plasma of C57BL/6 mouse model with CES-/- bearing mouse EL4 cells assessed as AUC of DON metabolite at 2.9 mg/kg, sc measured upto 6 hrs by LC-MS analysis. Particulars: in vivo. Format: ADME, organism-based. Further details: time < 6 hrs, dose 2.9 mg/kg, route sc. The gist of the method:
as §1

Data set [17] is described as follows: Prodrug conversion in jejunum of C57BL/6 mouse model with CES-/- bearing mouse EL4 cells assessed as half life of DON metabolite at 2.9 mg/kg, sc measured upto 6 hrs by LC-MS analysis. Format: ADME, organism-based. The conditions noted are these: in vivo. The gist of the method:
as §1

A short description of data set [18]: Prodrug conversion in C57BL/6 mouse model with CES-/- bearing mouse EL4 cells assessed as ratio of DON metabolite AUC in tumor to plasma at 2.9 mg/kg, sc measured upto 6 hrs by LC-MS analysis. The conditions noted are these: tumour. Format: ADME, organism-based. Summed up: as §1
Data set [19] can be described thus: Chemical stability of compound at pH 7.4 at 10 uM incubated for 24 hrs by HRMS analysis. Format: physicochemical. Particulars: buffer, pH 7.4, 24 h. Summed up: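 Prodrug spiked at 10 μM into pH 7.4 buffer and held at 37 °C for 24 h. Loss of prodrug followed by HRMS.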
Data set [20] in a line: Prodrug conversion in C57BL/6 mouse model with CES-/- bearing mouse EL4 cells assessed as concentration of DON release in tumor administered subcutaneously at 1 mg/kg DON equivalent measured after 30 mins. Format: ADME, organism-based. Particulars: in vivo, sc, 0.5 h, read-out: Drug metabolism. The gist of the method:
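Male and female CES1–/– C57BL/6 mice, 6–8 weeks old, each carrying a flank EL4 tumour (1 × 10^6 cells SC in PBS, grown to about 400 mm3). Prodrug dissolved just before use in ethanol:Tween 80:saline (5:10:85) and given once SC at 1 mg/kg DON equivalent, n = 3. At 30 min, plasma and tumour collected. DON measured by LC-MS/MS after dabsyl chloride derivatization, glutamate-d5 internal standard, calibration 0.03–100 nmol/mL.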

Data set [21] can be described thus: Prodrug conversion in plasma of C57BL/6 mouse model with CES-/- bearing mouse EL4 cells assessed as AUC (0 to t) of DON metabolite at 2.9 mg/kg, sc measured upto 6 hrs by LC-MS analysis. The class given is ADME, organism-based. Particulars: in vivo. Summed up: as §1
Data set [22] is described as follows: Prodrug conversion in jejunum of C57BL/6 mouse model with CES-/- bearing mouse EL4 cells assessed as Tmax of DON metabolite at 2.9 mg/kg, sc measured upto 6 hrs by LC-MS analysis. The class given is ADME, organism-based. Particulars: in vivo. Summed up: as §1
Data set [23] in a line: Prodrug conversion in tumor of C57BL/6 mouse model with CES-/- bearing mouse EL4 cells assessed as AUC of DON metabolite at 2.9 mg/kg, sc measured upto 6 hrs by LC-MS analysis. Format: ADME, organism-based, Neoplasm. Also noted: time < 6 hrs, dose 2.9 mg/kg, route sc. Particulars: in vivo. The gist of the method:
as §1

Data set [24] can be described thus: Prodrug conversion in tumor of C57BL/6 mouse model with CES-/- bearing mouse EL4 cells assessed as Tmax of DON metabolite at 2.9 mg/kg, sc measured upto 6 hrs by LC-MS analysis. Format: ADME, organism-based, Neoplasm. The conditions noted are these: in vivo. The gist of the method:
as §1

Data set [25] in a line: Prodrug conversion in plasma of C57BL/6 mouse model with CES-/- bearing mouse EL4 cells assessed as half life of DON metabolite at 2.9 mg/kg, sc measured upto 6 hrs by LC-MS analysis. Format: ADME, organism-based. The conditions noted are these: in vivo. Summed up:
as §1

Data set [26] is described as follows: Prodrug conversion in tumor of C57BL/6 mouse model with CES-/- bearing mouse EL4 cells assessed as Cmax of DON metabolite at 2.9 mg/kg, sc measured upto 6 hrs by LC-MS analysis. The class given is ADME, organism-based, Neoplasm. Further details: dose 2.9 mg/kg, time < 6 hrs, route sc. The conditions noted are these: in vivo. Summed up: as §1

In the case of `CN(C)CC(=O)N[C@@H](Cc1ccccc1)C(=O)N[C@@H](CCC(=O)C=[N+]=[N-])C(=O)OC(C)(C)C`, the “Ratio AUC” value stood at 3.6 in data set [1], 3.92 in [8], 4.4 in [12] and 3.63 in [18]. Also, the Stability entry in data set [2] is listed as “Unstable”; in data set [10] it was “Stable”; in data set [19] it was “Stable”. Moreover, the Drug metabolism in data set [3] came to 46.7 µM. The AUCt in [4] was 3.13 nmol·h/g; in [5], 13.7 nmol·h/g; in data set [21], 3.8 nmol·h/g. Besides, in [6], the Ratio is listed as 140. Moreover, the Cmax in data set [7] stood at 1.54 µM; in [13], 1.86 µM; in [26] it was 5.49 µM. Besides, the time to peak (Tmax) was determined as 30 min in [9], 60 min in data set [22] and 30 min in data set [24]. Besides, the concentration at 6 h in data set [11] is under 0.01 µM. Moreover, the values for the t1/2 in data set [14], in data set [17] and in data set [25] were 83.4 min, 59.4 min and 87 min, respectively. Further, the Activity entry in the data set on P493B is “Dose-Dependent Effect”. Besides, the AUC in data set [15] worked out at 3.67 µM·h; in data set [16], 3.97 µM·h; in data set [23] it was 14.4 µM·h. Moreover, the concentration in data set [20] was determined as 5.49 µM.
Regarding `CC(=O)N[C@@H](Cc1c[nH]c2ccccc12)C(=O)N[C@@H](CCC(=O)C=[N+]=[N-])C(=O)OC(C)C` [SIRPIGLENASTAT], the values for the Stability entry in data set [2], in data set [10] and in data set [19] were “Unstable”, “Stable” and “Stable”, respectively. In addition, the Drug metabolism in [3] was found to be 9.1 µM. For the same compound, the Ratio in [6] was found to be 180. The Activity result in the data set on P493B was “Dose-Dependent Effect”. Moreover, in data set [20], the concentration was found to be 1.21 µM.
For the compound `CN(C)CC(=O)N[C@@H](CCc1ccccc1)C(=O)N[C@@H](CCC(=O)C=[N+]=[N-])C(=O)OC(C)(C)C`, the concentration in [20] was 4.52 µM.
Same read-out and setting: in the case of `CN(C)CC(=O)N[C@@H](Cc1ccc(C(F)(F)F)cc1)C(=O)N[C@@H](CCC(=O)C=[N+]=[N-])C(=O)OC(C)(C)C` it was 4.16 µM.

The term Cmax denotes the peak of the concentration-time curve. The Tmax is the time at which the peak concentration occurs. By AUC is commonly meant concentration integrated over time.
